According to ChEMBL document CHEMBL4346656, “Synthesis of urea analogues bearing N-alkyl-N'-(thiophen-2-yl) scaffold and evaluation of their innate immune response to toll-like receptors” (Eur J Med Chem, 2019):
The source made the active and inactive calls. The rule behind the calls is not given here.

Legend:
Format in all cases: cell-based
Toll-like receptor 2 [1] = target: T1, Toll-like receptor 2 (Homo sapiens, UniProt O60603); assay: Agonist activity at human TLR2 expressed in HEK-Blue cells assessed as activation of SEAP incubated for 24 hrs by quanti-blue SEAP assay
Method in brief: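 TLR2 agonism in HEK-Blue hTLR2 cells, 4 × 10⁴/well, pre-cultured 24 h in DMEM/10% FBS at 37 °C, then treated 24 h with compound in fresh DMEM (tested up to 200 μM). Supernatant SEAP was read with QUANTI-Blue at 37 °C for 0.5–1 h, A620. EC50 came from at least three independent repeats.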

Toll-like receptor 2 [2] = target: T1, Toll-like receptor 2; assay: Agonist activity at human TLR2 expressed in HEK-Blue cells assessed as increase in TLR2 expression at 0.1 uM incubated for 24 hrs by Western blot analysis relative to control
Method in brief: (§1)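 Western blot: HEK-Blue hTLR2 cells, 1.5 × 10⁶/well, were grown 24 h, then treated in serum-free DMEM with compound (0–50 μM) for 24 h. Cells were lysed in RIPA/PMSF, equal lysate loaded, SDS-PAGE, nitrocellulose. Membranes were blocked with 5% milk, probed overnight at 4 °C with rabbit anti-TLR2 (1:2000), then HRP secondary, with GAPDH as loading control. Three independent experiments.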

[3] = target: Toll-like receptor 4 (Homo sapiens) (UniProt O00206); assay: Agonist activity at human TLR4 expressed in HEK-Blue cells assessed as activation of SEAP at 10 ug/ml incubated for 24 hrs by quanti-blue SEAP assay
Toll-like receptor 2 [4] = target: T1, Toll-like receptor 2; assay: Agonist activity at human TLR2 in PMA differentiated THP-1 cells assessed as TNF-alpha production incubated for 4 hrs by ELISA
Method in brief: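 THP-1 cells (2.5 × 10⁵/mL) were differentiated with 100 nM PMA in RPMI/10% FBS for 24 h at 37 °C, 5% CO₂. They were washed, rested 24 h in fresh medium, then treated 4 h with compound in serum-free RPMI. Supernatant TNF-α was measured by sandwich ELISA against recombinant standards, duplicate samples. Mean ± SD, three independent experiments.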

[5] = Cytotoxicity against human HEK-Blue cells transfected with hTLR2 assessed as cell viability upto 100 uM incubated for 24 hrs by CCK8 assay
Method in brief: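 HEK-Blue hTLR2 cells, 4 × 10⁴/well, were pre-cultured 24 h in DMEM/10% FBS at 37 °C, then exposed to compound for 24 h at 37 °C. Half the medium was removed, CCK-8 added, and incubation run 1–4 h at 37 °C before reading A450. Mean ± SD of three independent experiments.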

[6] = target: T2, Toll-like receptor 1/2 (Homo sapiens) (UniProt O60603+Q15399); assay: Agonist activity at human TLR1/2 expressed in HEK-Blue cells assessed as activation of SEAP at 0.5 uM incubated for 24 hrs by quanti-blue SEAP assay in presence of Anti-hTLR1-IgG
Method in brief: (§2)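 HEK-Blue hTLR2 cells (endogenous TLR1 and TLR6) were seeded at 4 × 10⁴/well in DMEM with 10% FBS and grown 24 h at 37 °C. The medium was then replaced with DMEM holding 0.5 μM compound plus anti-hTLR1-IgG, anti-hTLR2-IgA or anti-hTLR6 antibody (0–10 μg/mL) for 24 h. Supernatant was mixed 1:1 with QUANTI-Blue for 0.5–1 h at 37 °C and A620 read.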

Toll-like receptor 2 [7] = target: T1, Toll-like receptor 2; assay: Agonist activity at human TLR2 expressed in HEK-Blue cells assessed as NF-kappaB activation at 10 uM incubated for 24 hrs by quanti-blue SEAP assay
Method in brief: (§3)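 HEK-Blue hTLR2 cells (human TLR2 plus NF-κB-driven SEAP reporter in HEK293) were seeded at 4 × 10⁴/well and pre-grown 24 h at 37 °C. They were then exposed 24 h to compound in DMEM, with or without triptolide. SEAP in the supernatant was read with QUANTI-Blue (1:1, 37 °C, 0.5–1 h) at A620. Mean ± SD of three independent experiments.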

[8] = target: T2, Toll-like receptor 1/2 (Homo sapiens); assay: Agonist activity at human TLR1/2 expressed in HEK-Blue cells assessed as activation of SEAP at 0.5 uM incubated for 24 hrs by quanti-blue SEAP assay in presence of Anti-hTLR2-IgA; method in brief: as §2
Toll-like receptor 2 [9] = target: T1, Toll-like receptor 2; assay: Agonist activity at human TLR2 expressed in HEK-Blue cells assessed as increase in TLR2 expression at 10 uM incubated for 24 hrs by Western blot analysis relative to control; method in brief: as §1
TLR2/TLR6 (Homo sapiens) = TLR2/TLR6 (Homo sapiens) (UniProt O60603+Q9Y2C9); assay: Agonist activity at human TLR2/6 expressed in HEK-Blue cells assessed as activation of SEAP at 0.5 uM incubated for 24 hrs by quanti-blue SEAP assay in presence of Anti-hTLR6-IgG; method in brief: as §2
Toll-like receptor 2 [10] = target: T1, Toll-like receptor 2; assay: Agonist activity at human TLR2 expressed in HEK-Blue cells assessed as NF-kappaB activation at 10 uM incubated for 24 hrs in presence of NF-kappaB inhibitor, triptolide by quanti-blue SEAP assay; method in brief: as §3
[11] = target: Toll-like receptor 3 (Homo sapiens) (UniProt O15455); assay: Agonist activity at human TLR3 expressed in HEK-Blue cells assessed as activation of SEAP up to 100 uM incubated for 24 hrs by quanti-blue SEAP assay
Method in brief: (§4)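 HEK-Blue hTLR3 or hTLR4 cells were seeded at 4 × 10⁴/well and pre-grown 24 h, then incubated 24 h with compound at 0–100 μM. […] SEAP in the supernatant was read by QUANTI-Blue at OD620.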

[12] = target: Toll-like receptor 4 (Homo sapiens) (UniProt O00206); assay: Agonist activity at human TLR4 expressed in HEK-Blue cells assessed as activation of SEAP up to 100 uM incubated for 24 hrs by quanti-blue SEAP assay; method in brief: as §4

T1 sequence (O60603 whole entry): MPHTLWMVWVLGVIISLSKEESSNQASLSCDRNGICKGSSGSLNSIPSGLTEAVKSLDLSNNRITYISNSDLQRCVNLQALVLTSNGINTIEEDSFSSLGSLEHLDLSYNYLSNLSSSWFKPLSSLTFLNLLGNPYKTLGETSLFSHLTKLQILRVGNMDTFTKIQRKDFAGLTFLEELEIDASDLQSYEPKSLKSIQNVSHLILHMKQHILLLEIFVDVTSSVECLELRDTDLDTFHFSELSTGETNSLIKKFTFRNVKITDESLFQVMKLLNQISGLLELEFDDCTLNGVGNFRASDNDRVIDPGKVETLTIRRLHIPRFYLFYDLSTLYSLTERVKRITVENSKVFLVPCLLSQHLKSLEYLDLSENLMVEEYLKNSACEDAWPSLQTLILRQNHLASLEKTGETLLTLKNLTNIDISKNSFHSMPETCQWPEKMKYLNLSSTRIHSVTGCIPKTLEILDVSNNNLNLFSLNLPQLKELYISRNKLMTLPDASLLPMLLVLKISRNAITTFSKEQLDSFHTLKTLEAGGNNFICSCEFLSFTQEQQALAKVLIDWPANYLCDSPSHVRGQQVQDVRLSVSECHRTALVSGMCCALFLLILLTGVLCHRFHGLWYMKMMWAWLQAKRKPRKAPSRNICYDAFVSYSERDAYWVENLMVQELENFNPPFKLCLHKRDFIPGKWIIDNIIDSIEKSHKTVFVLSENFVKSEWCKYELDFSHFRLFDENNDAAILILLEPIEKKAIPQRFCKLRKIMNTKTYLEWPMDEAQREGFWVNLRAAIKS
Sequence of Toll-like receptor 4 (Homo sapiens) (O00206 whole entry): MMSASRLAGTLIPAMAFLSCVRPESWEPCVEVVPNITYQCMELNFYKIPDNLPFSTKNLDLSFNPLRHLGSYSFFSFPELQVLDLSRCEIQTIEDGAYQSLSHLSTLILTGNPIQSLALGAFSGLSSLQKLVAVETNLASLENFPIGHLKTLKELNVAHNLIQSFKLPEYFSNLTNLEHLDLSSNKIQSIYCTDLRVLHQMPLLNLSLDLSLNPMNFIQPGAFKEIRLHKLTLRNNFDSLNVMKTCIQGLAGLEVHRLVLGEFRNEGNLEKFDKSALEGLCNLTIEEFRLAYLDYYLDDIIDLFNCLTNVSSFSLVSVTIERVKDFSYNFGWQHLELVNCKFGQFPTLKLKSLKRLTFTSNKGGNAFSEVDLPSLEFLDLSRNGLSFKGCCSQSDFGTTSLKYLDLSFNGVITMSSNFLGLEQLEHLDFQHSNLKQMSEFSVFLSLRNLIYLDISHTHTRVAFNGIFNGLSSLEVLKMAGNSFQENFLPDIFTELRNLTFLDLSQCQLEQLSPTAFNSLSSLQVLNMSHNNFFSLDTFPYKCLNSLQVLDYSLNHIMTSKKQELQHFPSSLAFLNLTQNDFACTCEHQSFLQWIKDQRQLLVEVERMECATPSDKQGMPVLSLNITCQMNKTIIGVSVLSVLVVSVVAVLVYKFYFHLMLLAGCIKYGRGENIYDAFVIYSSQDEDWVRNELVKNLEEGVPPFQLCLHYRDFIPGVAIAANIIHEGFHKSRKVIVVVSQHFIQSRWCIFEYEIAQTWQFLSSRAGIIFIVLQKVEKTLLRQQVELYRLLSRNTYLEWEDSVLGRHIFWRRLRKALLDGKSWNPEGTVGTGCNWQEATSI
Sequence of Toll-like receptor 3 (Homo sapiens) (O15455 whole entry): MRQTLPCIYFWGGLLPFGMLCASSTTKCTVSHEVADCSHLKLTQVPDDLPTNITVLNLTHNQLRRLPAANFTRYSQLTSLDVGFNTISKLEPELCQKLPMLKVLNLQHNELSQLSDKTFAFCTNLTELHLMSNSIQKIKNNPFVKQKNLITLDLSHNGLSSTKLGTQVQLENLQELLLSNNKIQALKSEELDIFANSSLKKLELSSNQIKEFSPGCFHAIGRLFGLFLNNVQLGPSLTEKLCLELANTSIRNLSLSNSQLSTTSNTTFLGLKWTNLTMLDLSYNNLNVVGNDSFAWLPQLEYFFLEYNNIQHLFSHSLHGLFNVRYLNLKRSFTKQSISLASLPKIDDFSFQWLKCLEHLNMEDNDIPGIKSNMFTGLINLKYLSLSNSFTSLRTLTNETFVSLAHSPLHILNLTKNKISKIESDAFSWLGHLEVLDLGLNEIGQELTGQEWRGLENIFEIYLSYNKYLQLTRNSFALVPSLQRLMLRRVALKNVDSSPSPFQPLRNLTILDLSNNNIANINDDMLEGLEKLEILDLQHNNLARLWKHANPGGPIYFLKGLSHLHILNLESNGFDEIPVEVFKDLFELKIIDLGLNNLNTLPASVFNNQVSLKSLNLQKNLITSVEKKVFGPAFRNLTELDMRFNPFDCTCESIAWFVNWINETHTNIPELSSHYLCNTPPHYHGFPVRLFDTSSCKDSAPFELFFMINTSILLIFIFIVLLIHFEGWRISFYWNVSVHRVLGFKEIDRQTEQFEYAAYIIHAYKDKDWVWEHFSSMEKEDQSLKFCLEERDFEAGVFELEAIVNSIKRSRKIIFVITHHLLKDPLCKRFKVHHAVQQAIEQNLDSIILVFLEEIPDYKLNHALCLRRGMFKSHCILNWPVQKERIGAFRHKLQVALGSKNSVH

| EC50 (Toll-like receptor 2 [1]; read-out: EC50) [µM] | EC50 (Toll-like receptor 2 [1]) | SMILES | also measured |
| --- | --- | --- | --- |
| 0.56 |  | CCOC(=O)c1c(NC(=O)N2CCN(C)CC2)sc2c1CCC2 |  |
|  | Not Active | CC(=O)N1CCN(C(=S)Nc2sc3c(c2C(=O)OC(C)C)CCC3)CC1 |  |
|  | Not Active | CCOC(=O)c1c(NC(=O)N2CCN(CCO)CC2)sc2c1CCC2 |  |
| 14.2 |  | CCCOC(=O)c1c(NC(=O)N2CCN(C)CC2)sc2c1CCC2 |  |
| 3.46 |  | CCOC(=O)c1c(NC(=S)N2CCN(C)CC2)sc2c1CCC2 |  |
|  | Not Active | CC(C)OC(=O)c1c(NC(=S)N2CCN(C)CC2)sc2c1CCCCC2 |  |
| 6.43 |  | CCOC(=O)c1c(NC(=S)N2CCN(C)CC2)sc2c1CCCC2 |  |
| 11.8 |  | COC(=O)c1c(NC(=O)N2CCN(C)CC2)sc2c1CCC(C)C2 (stereo unspecified) |  |
| 6.63 |  | CCCOC(=O)c1c(NC(=O)N2CCN(C)CC2)sc2c1CCCC2 |  |
| 4.59 |  | CC(C)OC(=O)c1c(NC(=O)N2CCN(C)CC2)sc2c1CCC2 |  |
| 0.35 |  | CCOC(=O)c1c(NC(=O)N2CCN(C)CC2)sc2c1CCCC2 |  |
| 0.45 |  | COC(=O)c1c(NC(=O)N2CCN(C)CC2)sc2c1CCC2 |  |
| 45.2 |  | CC(C)OC(=O)c1c(NC(=S)N2CCN(C)CC2)sc2c1CCCC2 |  |
|  | Not Active | CCN1CCN(C(=O)Nc2sc3c(c2C(=O)OC(C)C)CCC3)CC1 |  |
|  | Not Active | CC(C)OC(=O)c1c(NC(=S)N2CCN(c3ccccc3)CC2)sc2c1CCC2 |  |
|  | Not Active | CCOC(=O)c1c(NC(=O)N2CCN(C(C)=O)CC2)sc2c1CCC2 |  |
|  | Not Active | CCOC(=O)c1c(NC(=S)N2CCN(C(C)=O)CC2)sc2c1CCC2 |  |
| 8.55 |  | CCOC(=O)c1c(NC(=O)N2CCN(CC)CC2)sc2c1CCC2 |  |
|  | Not Active | CN1CCN(C(=O)Nc2sc3c(c2C(=O)O)CCC3)CC1 |  |
|  | Not Active | CCOC(=O)c1c(NC(=O)N2CCCCC2)sc2c1CCC2 |  |
|  | Not Active | CC(C)OC(=O)c1c(NC(=S)N2CCNCC2)sc2c1CCC2 |  |
|  | Not Active | CCCOC(=O)c1c(NC(=S)N2CCN(C)CC2)sc2c1CCCC2 |  |
| 0.16 |  | COC(=O)c1c(NC(=O)N2CCN(C)CC2)sc2c1CCCC2 | fold change (FC) (Toll-like receptor 2 [2]): > 5; Activity [3]: inactive; Activity (Toll-like receptor 2 [4]): Dose-dependent effect; Activity [5]: Non-Toxic; Activity [6]: inactive; Activity (Toll-like receptor 2 [7]): Active; Activity [8]: inactive; fold change (FC) (Toll-like receptor 2 [9]): 8; Activity (TLR2/TLR6 (Homo sapiens)): Active; Activity (Toll-like receptor 2 [10]): inactive; Activity [11]: inactive; Activity [12]: inactive |
|  | Not Active | CC(C)OC(=O)c1c(NC(=O)N2CCN(c3ccccc3)CC2)sc2c1CCC2 |  |
|  | Not Active | CCOC(=O)c1c(NC(=O)N2CCOCC2)sc2c1CCC2 |  |
|  | Not Active | CCOC(=O)c1c(NC(=S)N2CCN(c3ccccc3)CC2)sc2c1CCC2 |  |
|  | Not Active | CCCCCC1CCc2c(sc(NC(=O)N3CCN(C)CC3)c2C(=O)OC)C1 (stereo unspecified) |  |
| 1.33 |  | COC(=O)c1c(NC(=O)N2CCN(C)CC2)sc2c1CCCCC2 |  |
| 16.4 |  | CC(C)OC(=O)c1c(NC(=S)N2CCN(C)CC2)sc2c1CCC2 |  |
